ChEMBL document CHEMBL1128599, “Nucleoside conjugates. 14. Synthesis and antitumor activity of 1-beta-D-arabinofuranosylcytosine conjugates of ether lipids with improved water solubility” (J Med Chem, 1995)
“And” between values parts separate entries of the source, which are not always exact repeats. Equal entries are not always repeated.

Tests used:
[1] = system: Mus musculus; assay: Antitumor activity at 150 mg/kg/day on 1, 5, 9 day treatment schedule, qd against L1210 infected mice was expressed as increase in life span (ILS); assay type: functional; details: L1210, 216 h
Outline: (§1)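 Groups of 6 male DBA/2Ros mice (20–29 g) were inoculated ip on day 0 with 1 × 10⁶ L1210 cells. Conjugate was given ip as a shaken or sonicated aqueous solution from day 1, over a wide dose range. Optimal-dose results are reported as ILS = (T/C − 1) × 100 from median survival, or as 45-day survivors.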

[2] = system: Mus musculus; assay: Number of mice (out of 6 mice) survived after treatment with 150 mg/kg/day of compound on 1, 5, 9 day treatment schedule for 45 days; assay type: functional; outline: as §1
[3] = system: Mus musculus; assay: Number of mice (out of 6 mice) survived after treatment with 200 mg/kg/day of compound on a 1,7 day treatment schedule for 45 days; assay type: functional; outline: as §1
[4] = system: Mus musculus; assay: Antitumor activity at 200 mg/kg/day on a 1 day treatment schedule, qd against L1210 infected mice was expressed as increase in life span (ILS); assay type: functional; details: L1210, 24 h; outline: as §1
[5] = system: Mus musculus; assay: Antitumor activity at 200 mg/kg/day on a 1,7 day treatment schedule, qd against L1210 infected mice was expressed as increase in life span (ILS); assay type: functional; outline: as §1
[6] = Solubility in water determined by UV absorption at 272 nm; assay type: physicochemical; details: read-out: S
[7] = system: Mus musculus; assay: Number of mice (out of 6 mice) survived after treatment with 200 mg/kg/day of compound on a 1 day treatment schedule for 45 days; assay type: functional; outline: as §1
[8] = system: Mus musculus; assay: Antitumor activity at 300 mg/kg/day on a 1 day treatment schedule, qd against L1210 infected mice by sonication method was expressed as increase in life span (ILS); assay type: functional; details: L1210, 24 h
Outline: (§2)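 L1210 cells (1 × 10⁶) were inoculated ip into male DBA/2Ros mice (20–29 g, 6 per group) on day 0. Ip dosing began day 1. Conjugate in water suspension was sonicated 2 min (20–60 °C), then 0.22 μm filtered. Over a 45-day observation, read-outs were median survival T/C, ILS = (T/C − 1) × 100, or number alive at day 45.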

[9] = system: Mus musculus; assay: Number of mice (out of 6 mice) survived after treatment with 300 mg/kg/day of compound on a 1 day by sonication method treatment schedule for 45 days; assay type: functional; outline: as §2
[10] = system: Mus musculus; assay: Antitumor activity at 150 mg/kg/day on 1, 5, 9 day treatment schedule, qd against L1210 infected mice by shaking method was expressed as increase in life span (ILS); assay type: functional; details: L1210, 216 h
Outline: (§3)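 Male DBA/2Ros mice (20–29 g, groups of 6) got 1 × 10⁶ L1210 leukemia cells ip on day 0. Ip treatment started day 1. Conjugate was shaken in sterile water for 2 h at room temperature, then 0.22 μm filtered. Mice were observed 45 days. Read-outs were median survival T/C with ILS = (T/C − 1) × 100, or 45-day survivors.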

[11] = system: Mus musculus; assay: Number of mice (out of 6 mice) survived after treatment with 150 mg/kg/day of compound on 1, 5, 9 day by sonication method treatment schedule for 45 days; assay type: functional; outline: as §2
[12] = system: Mus musculus; assay: Antitumor activity at 300 mg/kg/day on a 1 day treatment schedule, qd against L1210 infected mice by shaking method was expressed as increase in life span (ILS); assay type: functional; details: L1210, 24 h; outline: as §3
[13] = system: Mus musculus; assay: Antitumor activity at 150 mg/kg/day on 1, 5, 9 day treatment schedule, qd against L1210 infected mice by sonication method was expressed as increase in life span (ILS); assay type: functional; details: L1210, 216 h; outline: as §2
[14] = system: Mus musculus; assay: Number of mice (out of 6 mice) survived after treatment with 300 mg/kg/day of compound on a 1 day by shaking method treatment schedule for 45 days; assay type: functional; outline: as §3
[15] = system: Mus musculus; assay: Number of mice (out of 6 mice) survived after treatment with 150 mg/kg/day of compound on 1, 5, 9 day by shaking method treatment schedule for 45 days; assay type: functional; outline: as §3
[16] = system: Mus musculus; assay: Number of mice (out of 6 mice) survived after treatment with 300 mg/kg/day of compound on a 1 day treatment schedule for 45 days; assay type: functional; outline: as §1
[17] = system: Mus musculus; assay: Antitumor activity at 300 mg/kg/day on a 1,7 day treatment schedule, qd against L1210 infected mice was expressed as increase in life span (ILS); assay type: functional; outline: as §1
[18] = system: Mus musculus; assay: Antitumor activity at 300 mg/Kg/day on a 1 day treatment schedule, qd against L1210 infected mice was expressed as increase in life span (ILS); assay type: functional; details: L1210, 24 h; outline: as §1
[19] = system: Mus musculus; assay: Antitumor activity at 200 mg/kg/day on a 1 day treatment schedule, qd against L1210 infected mice by shaking method was expressed as increase in life span (ILS); assay type: functional; details: L1210, 24 h; outline: as §3
[20] = system: Mus musculus; assay: Number of mice (out of 6 mice) survived after treatment with 300 mg/kg/day of compound on a 1,7 day treatment schedule for 45 days; assay type: functional; outline: as §1
[21] = system: Mus musculus; assay: Antitumor activity at 200 mg/kg/day on a 1 day treatment schedule, qd against L1210 infected mice by sonication method was expressed as increase in life span (ILS); assay type: functional; details: L1210, 24 h; outline: as §2
[22] = system: Mus musculus; assay: Antitumor activity at 300 mg/kg/day on a 1,7 day treatment schedule, qd against L1210 infected mice by shaking method was expressed as increase in life span (ILS); assay type: functional; outline: as §3

| SMILES | ILS at 150 mg/kg/day [1] [%] | No. of mice [2] | ILS at 200 mg/kg/day [4] [%] | solubility [6] [mM] | No. of mice [7] | No. of mice [16] | further results |
| --- | --- | --- | --- | --- | --- | --- | --- |
| CCCCCCCCCCCCCCCC(=O)OC(COCCCCCCCCCCCC)COP(=O)([O-])OP(=O)([O-])OC[C@H]1OC(n2ccc(N)nc2=O)[C@@H](O)[C@@H]1O.[Na+].[Na+] (stereo not given in full) | > 313 | 3 | 128 | > 131 | 0 |  | No. of mice [3]: 0; ILS at 200 mg/kg/day [5]: 286% |
| CCCCCCCCCCCCCCCCOCC(COP(=O)([O-])OP(=O)([O-])OC[C@H]1OC(n2ccc(N)nc2=O)[C@@H](O)[C@@H]1O)OC(=O)CCCCCCCCCCCCC.[Na+].[Na+] (stereo not given in full) |  |  |  | > 107 |  |  | ILS at 300 mg/kg/day [8]: > 464%; No. of mice [9]: 3; ILS at 150 mg/kg/day [10]: > 463%; No. of mice [11]: 4; ILS at 300 mg/kg/day [12]: 258%; ILS at 150 mg/kg/day [13]: > 463%; No. of mice [14]: 1; No. of mice [15]: 5 |
| CCCCCCCCCCCCCCCCOCC(COP(=O)([O-])OP(=O)([O-])OC[C@H]1OC(n2ccc(N)nc2=O)[C@@H](O)[C@@H]1O)OC(=O)CCCCCCCCCCC.[Na+].[Na+] (stereo not given in full) | > 463 | 5 |  | > 132 |  | 0 | No. of mice [3]: 3; ILS at 300 mg/kg/day [17]: > 350%; ILS at 300 mg/kg/day [18]: 119% |
| CCCCCCCCCCCCCC(=O)OC(COCCCCCCCCCCCC)COP(=O)([O-])OP(=O)([O-])OC[C@H]1OC(n2ccc(N)nc2=O)[C@@H](O)[C@@H]1O.[Na+].[Na+] (stereo not given in full) | > 394 | 3 | 69 | > 146 | 0 |  |  |
| CCCCCCCCCCCCCCCC(=O)OC(COCCCCCCCCCCCCCC)COP(=O)([O-])OP(=O)([O-])OC[C@H]1OC(n2ccc(N)nc2=O)[C@@H](O)[C@@H]1O.[Na+].[Na+] (stereo not given in full) |  | 3 and 5 |  | > 43 | 2 and 1 | 4 and 2 | ILS at 300 mg/kg/day [8]: > 206%; ILS at 150 mg/kg/day [10]: > 350%; ILS at 200 mg/kg/day [19]: 275%; No. of mice [20]: 1; ILS at 300 mg/kg/day [12]: > 543%; ILS at 150 mg/kg/day [13]: > 463%; ILS at 200 mg/kg/day [21]: 206%; ILS at 300 mg/kg/day [22]: 107% |
| CCCCCCCCCCCCCCCCOCC(COP(=O)([O-])OP(=O)([O-])OC[C@H]1OC(n2ccc(N)nc2=O)[C@@H](O)[C@@H]1O)OC(=O)CCCCCCCCCCCCCCC.[Na+].[Na+] (stereo not given in full) | 306 | 3 | > 250 | 0.13 | 3 |  |  |
| CCCCCCCCCCCCCCOCC(COP(=O)([O-])OP(=O)([O-])OC[C@H]1OC(n2ccc(N)nc2=O)[C@@H](O)[C@@H]1O)OC(=O)CCCCCCCCCCCCC.[Na+].[Na+] (stereo not given in full) | 125 | 1 |  | > 121 |  | 0 | ILS at 300 mg/kg/day [18]: 178% |
